Reference: paper PMC9669183 (British journal of pharmacology, 2022)
Values joined by “and” are separate entries in the source; they are usually repeats but may differ in a detail not shown here. Equal values may be shown once. Read-outs that look alike come from different tables or passages of the source.

Key:
[1] = target: T1, α1β3γ2L GABAAR (Homo sapiens, UniProt P14867+P18507+P28472); type: binding; settings: for direct effect on fluorescence from α1β3γ2L-bound Gzn-OG (orthosteric site): 3-100 μM α7-PAM, no GABA
[2] = target: T2, α1β2γ2L GABAAR (Rattus norvegicus, UniProt P18508+P62813+P63138, INS375LLRMFSFK); test: Direct activation, two-electrode voltage clamp in Xenopus oocytes; type: cell-based; settings: 50 μM α7-PAM; n=5 oocytes/drug; mean±SEM
[3] = target: T2, α1β2γ2L GABAAR; type: cell-based; settings: for potentiation of the response to low GABA (% of control): 50 μM α7-PAM, 2-5 μM GABA (PA<0.10), 100% = no effect, mean±SEM; for free energy change (ΔG) towards stabilizing the active state: co-agonist concerted transition model
[4] = target: T2, α1β2γ2L GABAAR; test: Modulation of steady-state response to saturating GABA, Xenopus oocytes; type: cell-based; settings: 50 μM α7-PAM; 1 mM GABA
[5] = target: T2, α1β2γ2L GABAAR; test: Drug combination; type: cell-based
[6] = target: T2, α1β2γ2L GABAAR; test: Potentiation of receptors activated by allosteric agonists; type: cell-based
[7] = target: α1(Q241L)β2γ2L GABAAR (Rattus norvegicus, UniProt P18508+P62813+P63138, INS375LLRMFSFK/Q268L); test: Potentiation of low GABA response, mutant receptor in oocytes; type: cell-based; settings: 50 μM; low GABA PA<0.10; mean±SEM
[8] = target: α1β2(N265M)γ2L GABAAR (Rattus norvegicus, UniProt P18508+P62813+P63138, INS375LLRMFSFK/N289M); test: as above; type: cell-based; settings: 50 μM; low GABA PA<0.10; mean±SEM
[9] = target: α1β2(M286W)γ2L GABAAR (Rattus norvegicus, UniProt P18508+P62813+P63138, INS375LLRMFSFK/M310W); test: as above; type: cell-based; settings: 50 μM; low GABA PA<0.10; mean±SEM
[10] = target: α1(L232C)β2γ2L GABAAR (Rattus norvegicus, UniProt P18508+P62813+P63138, INS375LLRMFSFK/L258C); test: as above; type: cell-based; settings: 50 μM; low GABA PA<0.10; mean±SEM
[11] = target: α1(M236C)β2γ2L GABAAR (Rattus norvegicus, UniProt P18508+P62813+P63138, INS375LLRMFSFK/M262C); test: as above; type: cell-based; settings: 50 μM; low GABA PA<0.10; mean±SEM
[12] = target: α1(A291W)β2γ2L GABAAR (Rattus norvegicus, UniProt P18508+P62813+P63138, A317W/INS375LLRMFSFK); test: as above; type: cell-based; settings: 50 μM; low GABA PA<0.10; mean±SEM
[13] = target: α1β2γ2L(S280C) GABAAR (Rattus norvegicus, UniProt P18508+P62813+P63138, INS375LLRMFSFK/S318C); test: as above; type: cell-based; settings: 50 μM; low GABA PA<0.10; mean±SEM
[14] = target: α1β2γ2L(I242C) GABAAR (Rattus norvegicus, UniProt P18508+P62813+P63138, I280C/INS375LLRMFSFK); test: as above; type: cell-based; settings: 50 μM; low GABA PA<0.10; mean±SEM
[15] = target: α1β2γ2L(L246C) GABAAR (Rattus norvegicus, UniProt P18508+P62813+P63138, INS375LLRMFSFK/L284C); test: as above; type: cell-based; settings: 50 μM; low GABA PA<0.10; mean±SEM
[16] = target: T1, α1β3γ2L GABAAR; test: Potentiation of low GABA response, oocytes; type: cell-based; settings: 50 μM; low GABA PA<0.10; mean±SEM
[17] = target: α1β3(M227C)γ2L GABAAR (Homo sapiens, UniProt P14867+P18507+P28472, M252C); test: Potentiation of low GABA response, mutant receptor in oocytes; type: cell-based; settings: 50 μM; low GABA PA<0.10; mean±SEM
[18] = target: α1β3(L231C)γ2L GABAAR (Homo sapiens, UniProt P14867+P18507+P28472, L256C); test: as above; type: cell-based; settings: 50 μM; low GABA PA<0.10; mean±SEM
[19] = target: α4β2δ GABAA receptor (Homo sapiens, UniProt O14764+P47870+P48169); test: Effect on α4β2δ receptor during long drug applications, oocytes; type: cell-based
Outline: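 Human α4β2δ GABAA receptors were expressed in Xenopus laevis oocytes by injecting 3.5-6 ng total cRNA per oocyte. Oocytes were held 1-2 days in ND96 (pH 7.4) with Na pyruvate and antibiotics. Currents were recorded by two-electrode voltage clamp.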

[20] = test system: binary αβ GABAA receptors (α1β2, α1β3); test: Potentiation of binary αβ receptors compared with ternary αβγ, oocytes; type: cell-based
[21] = test system: α4β2 nicotinic receptor; settings: at high μM concentrations; ref Arias et al., 2011; Timmermann et al., 2007; cited from earlier work
[22] = test system: α3β4 nicotinic receptor; settings: at high μM concentrations; ref Arias et al., 2011; Timmermann et al., 2007; cited from earlier work
[23] = c 0.804, KR,PNU-120596 constrained to 10 μM
[24] = c 0.804, KR,PNU-120596 constrained to 50 μM
[25] = c 0.804, KR,PNU-120596 constrained to 100 μM
[26] = 0.5 μM GABA+20 μM NS-1738+25 μM PAM-2

Sequence of α4β2δ GABAA receptor (P48169 36-554): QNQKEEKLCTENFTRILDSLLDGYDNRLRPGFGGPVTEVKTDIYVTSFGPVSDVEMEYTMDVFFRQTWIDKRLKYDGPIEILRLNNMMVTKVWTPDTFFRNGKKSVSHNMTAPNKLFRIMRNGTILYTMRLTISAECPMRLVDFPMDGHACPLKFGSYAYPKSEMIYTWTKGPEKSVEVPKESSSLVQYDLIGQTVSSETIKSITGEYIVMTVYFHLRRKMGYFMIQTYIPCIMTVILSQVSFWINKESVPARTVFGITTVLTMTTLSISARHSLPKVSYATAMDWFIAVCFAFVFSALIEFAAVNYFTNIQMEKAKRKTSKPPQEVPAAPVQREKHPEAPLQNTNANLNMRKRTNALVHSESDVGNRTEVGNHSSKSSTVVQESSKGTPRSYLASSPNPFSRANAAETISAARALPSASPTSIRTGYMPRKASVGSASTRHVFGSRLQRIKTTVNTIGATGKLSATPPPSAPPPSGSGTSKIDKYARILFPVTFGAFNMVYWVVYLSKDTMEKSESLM
Sequence of α4β2δ GABAA receptor (P47870 25-512 limits assumed): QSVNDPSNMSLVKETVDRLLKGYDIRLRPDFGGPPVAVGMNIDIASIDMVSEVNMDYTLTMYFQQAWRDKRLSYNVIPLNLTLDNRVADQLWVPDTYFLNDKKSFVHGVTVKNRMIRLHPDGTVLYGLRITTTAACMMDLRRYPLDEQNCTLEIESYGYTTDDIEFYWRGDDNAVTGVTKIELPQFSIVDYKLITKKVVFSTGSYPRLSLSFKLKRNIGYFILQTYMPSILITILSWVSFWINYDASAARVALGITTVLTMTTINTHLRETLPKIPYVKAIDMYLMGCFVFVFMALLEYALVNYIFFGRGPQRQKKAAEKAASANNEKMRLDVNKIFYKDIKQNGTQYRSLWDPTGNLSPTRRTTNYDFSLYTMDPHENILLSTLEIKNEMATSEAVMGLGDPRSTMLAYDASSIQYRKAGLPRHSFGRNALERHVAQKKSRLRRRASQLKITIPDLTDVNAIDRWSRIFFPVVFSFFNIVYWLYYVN
Sequence of α4β2δ GABAA receptor (O14764 25-452): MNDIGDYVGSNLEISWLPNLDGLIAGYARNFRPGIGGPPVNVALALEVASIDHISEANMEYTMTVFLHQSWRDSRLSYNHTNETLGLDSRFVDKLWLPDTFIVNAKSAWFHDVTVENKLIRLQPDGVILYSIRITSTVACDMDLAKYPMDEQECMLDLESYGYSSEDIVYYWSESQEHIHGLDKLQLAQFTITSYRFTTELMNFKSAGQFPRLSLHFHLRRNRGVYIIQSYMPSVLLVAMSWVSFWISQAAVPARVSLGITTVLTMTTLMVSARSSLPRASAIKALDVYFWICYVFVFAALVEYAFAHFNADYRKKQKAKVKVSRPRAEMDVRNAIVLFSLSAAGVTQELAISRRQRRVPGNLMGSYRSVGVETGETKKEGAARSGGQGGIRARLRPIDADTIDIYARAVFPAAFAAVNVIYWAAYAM

## COc1cc(OC)c(NC(=O)Nc2cc(C)on2)cc1Cl [PNU-120596, N-(5-Cl-2,4-dimethoxyphenyl)-N’-(5-methyl-3-isoxazolyl)-urea]
[1]; 3-10 μM α7-PAM
  shift in GABA F/Fo curves: Leftward shift
[1]
  direct effect on fluorescence from α1β3γ2L-bound Gzn-OG (orthosteric site): do not modify fluorescence
[2]
  direct activation: response as % of the peak response to 1 mM GABA+50 μM propofol: 0.38±0.09%
[3]
  potentiation of the response to low GABA (% of control): 133±11 % of control
  free energy change (ΔG) towards stabilizing the active state: -0.26 ± 0.04 kcal/mol and -0.26 kcal/mol
[3]; coapplied with low GABA (PA=0.05-0.13)
  potentiation EC50 (Hill equation): the fits did not converge
[4]
  steady-state response to saturating GABA in presence of α7-PAM (% of control): 90±2 % of control
[5]; 0.1-0.5 μM GABA+10 μM NS-1738+50 μM PNU-120596, 5 oocytes
  PA of response to low GABA+NS-1738 with PNU-120596 coapplied: 0.074±0.024
[5]; [23]
  predicted PA for GABA+NS-1738+PNU-120596, distinct site model: 0.114
  predicted PA for GABA+NS-1738+PNU-120596, same site model: 0.047
[5]; [24]
  predicted PA for GABA+NS-1738+PNU-120596, distinct site model: 0.103
  predicted PA for GABA+NS-1738+PNU-120596, same site model: 0.065
[5]; [25]
  predicted PA for GABA+NS-1738+PNU-120596, distinct site model: 0.097
  predicted PA for GABA+NS-1738+PNU-120596, same site model: 0.073

## Cc1ccc(NC(=O)/C=C/c2ccco2)cc1 [PAM-2, (E)-3-(furan-2-yl)-N-(p-tolyl)-acrylamide]
[1]; 100 μM α7-PAM
  decrease in GABA Ki between 0 (control) and 100 μM α7-PAM: 3.8 fold
[1]
  direct effect on fluorescence from α1β3γ2L-bound Gzn-OG (orthosteric site): do not modify fluorescence
[2]
  direct activation: response as % of the peak response to 1 mM GABA+50 μM propofol: 0.70±0.19%
[3]
  EC50: 26 ± 8 µM
  Kd: 24.8 ± 10.5 µM
  potentiation of the response to low GABA (% of control): 300 ± 43 % of control
  free energy change (ΔG) towards stabilizing the active state: -0.76 kcal/mol
[4]
  steady-state response to saturating GABA in presence of α7-PAM (% of control): 70±4 % of control
[5]; [26]
  calculated PA for GABA+NS-1738+PAM-2, distinct site model: 0.267±0.065
  calculated PA for GABA+NS-1738+PAM-2, same site model: 0.146±0.043
  observed PA of response to GABA+NS-1738+PAM-2: 0.158±0.044
[5]; 50 μM α7-PAM, R(+)-etomidate
  observed PA in the presence of R(+)-etomidate+α7-PAM: 0.050±0.013
  predicted PA for R(+)-etomidate+α7-PAM, distinct site model: 0.097±0.030
  predicted PA for R(+)-etomidate+α7-PAM, same site model: 0.008±0.002
[6]; 50 μM α7-PAM, 10 μM propofol
  potentiation of currents elicited by propofol (% of control): 123±9 % of control
[6]; 50 μM α7-PAM, 1 mM phenobarbital, n=5
  potentiation of the response to phenobarbital (% of control): 103±6 % of control
[6]; 50 μM α7-PAM, 2-4 μM R(+)-etomidate
  potentiation of the peak response to R(+)-etomidate (% of control): 140±17 % of control
[7]
  Potentiation (% of control), α1(Q241L)β2γ2L: 382 ± 29% of control
[8]
  Potentiation (% of control), α1β2(N265M)γ2L: 124 ± 6% % of control
[9]
  Potentiation (% of control), α1β2(M286W)γ2L: 181 ± 12% % of control
[10]
  Potentiation (% of control), α1(L232C)β2γ2L: 197 ± 8% % of control
[11]
  Potentiation (% of control), α1(M236C)β2γ2L: 176 ± 11% % of control
[12]
  Potentiation (% of control), α1(A291W)β2γ2L: 130 ± 7% % of control
[13]
  Potentiation (% of control), α1β2γ2L(S280C): 233 ± 16% of control
[14]
  Potentiation (% of control), α1β2γ2L(I242C): 189 ± 11% % of control
[15]
  Potentiation (% of control), α1β2γ2L(L246C): 147 ± 7% % of control
[16]
  Potentiation (% of control), α1β3γ2L: 176 ± 12% % of control
[17]
  Potentiation (% of control), α1β3(M227C)γ2L: 163 ± 12% of control
[18]
  Potentiation (% of control), α1β3(L231C)γ2L: 153 ± 11% of control
[19]
  effect on the α4β2δ receptor: inhibited
[20]
  magnitude of potentiation in binary αβ vs ternary αβγ receptors: similar
[21]
  effect on the heteromeric α4β2 nicotinic receptor: inhibit
[22]
  effect on the heteromeric α3β4 nicotinic receptor: inhibit

## CCOC(=O)c1cncn1[C@H](C)c1ccccc1 [R(+)-etomidate, R-1-(1-ethylphenyl)imidazole-5-ethyl ester]
[6]; 2-4 μM R(+)-etomidate
  PA of response to R(+)-etomidate alone: 0.053±0.015 and 0.041±0.013

## CC(C)c1cccc(C(C)C)c1O [propofol]
[6]; 10 μM propofol
  PA of currents elicited by propofol alone: 0.06-0.07

## NCCCC(=O)O [GABA, γ-aminobutyric acid]
[3]; 2-5 μM GABA (EC6-7)
  PA of response to GABA alone: 0.05-0.06
[5]; 0.5 μM GABA, n=5
  PA of response to GABA alone: 0.039±0.013
